Results on 24 compounds are retold here after ChEMBL document CHEMBL4330127, “Discovery of Novel Pyruvate Dehydrogenase Kinase 4 Inhibitors for Potential Oral Treatment of Metabolic Diseases” (J Med Chem, 2019).

The target of data set [1] is T1, [Pyruvate dehydrogenase (acetyl-transferring)] kinase isozyme 4, mitochondrial (Homo sapiens, UniProt Q16654). Put plainly: Inhibition of PDK4 (unknown origin) at 10 uM relative to control.
Target sequence in this assay (Q16654 whole entry, looked up): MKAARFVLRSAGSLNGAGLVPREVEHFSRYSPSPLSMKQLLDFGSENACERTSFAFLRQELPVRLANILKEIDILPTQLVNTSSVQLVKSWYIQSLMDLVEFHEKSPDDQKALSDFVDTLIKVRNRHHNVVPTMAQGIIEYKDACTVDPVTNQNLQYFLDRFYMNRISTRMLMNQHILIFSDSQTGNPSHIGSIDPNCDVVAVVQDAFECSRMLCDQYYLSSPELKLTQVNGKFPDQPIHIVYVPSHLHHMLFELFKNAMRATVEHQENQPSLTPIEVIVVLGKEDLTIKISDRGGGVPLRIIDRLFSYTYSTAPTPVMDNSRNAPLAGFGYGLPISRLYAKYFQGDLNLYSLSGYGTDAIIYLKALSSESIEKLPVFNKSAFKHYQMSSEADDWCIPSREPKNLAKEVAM
Data set [2] addresses T1, [Pyruvate dehydrogenase (acetyl-transferring)] kinase isozyme 4, mitochondrial. Put plainly: Inhibition of PDK4 (unknown origin).
Target sequence in this assay (Q16654 whole entry): as the sequence (Q16654 whole entry, looked up) above
Data set [3] shares this target. The data set can be described thus: Inhibition of PDK4 in HEK293T cells assessed as reduction in PDHE1alpha phosphorylation at Ser-300 residue by measuring phosphorylated PDHE1alpha level at 10 uM after 24 hrs by Western blot analysis. In kind it is cell-based. A digest of the protocol:
(§1)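 HEK293T cells grown in high-glucose DMEM with 10% FBS at 37 °C, 5% CO2. Medium renewed after 24 h, then cells exposed to compound for 24 h and lysed. 20 μg protein per lane Western blotted with antibodies to phospho-PDHE1α Ser232, Ser293 and Ser300 and to total PDHE1α. Band intensity quantified relative to control; triplicate.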
Target sequence in this assay (Q16654 whole entry, looked up): as above

Data set [4] has the same target. Put plainly: Inhibition of PDK4 in HEK293T cells assessed as reduction in PDHE1alpha phosphorylation at Ser-293 residue by measuring phosphorylated PDHE1alpha level at 10 uM after 24 hrs by Western blot analysis. In kind it is cell-based. Summed up:
as §1
Target sequence in this assay (Q16654 whole entry, looked up): as above

For data set [5] the target is unchanged. The data set can be described thus: Inhibition of PDK4 in HEK293T cells assessed as reduction in PDHE1alpha phosphorylation at Ser-232 residue by measuring phosphorylated PDHE1alpha level at 10 uM after 24 hrs by Western blot analysis. Type of data set: cell-based. A digest of the protocol: as §1
Target sequence in this assay (Q16654 whole entry, looked up): as above
Data set [6] can be described thus: Metabolic stability in rat liver microsomes assessed as parent compound remaining after 30 mins by LC-MS/MS analysis. In kind it is ADME, Microsome. The following applies: read-out: Stability.
Data set [7] is described as follows: Metabolic stability in human liver microsomes assessed as parent compound remaining at 1 uM after 30 mins by LC-MS/MS analysis.

Consider `O=C1c2ccccc2C(O)(C(F)(F)F)c2cccc(-c3cnn(C4CCNCC4)c3)c21` (stereo not given), for which the inhibition in data set [1] was 30.2%. The same measure, in the same setting: the same measure for `O=C1c2ccccc2C(=O)c2c1cccc2C1=CCNCC1`: 35.6%; for `O=C1c2ccccc2C(O)(C(F)(F)F)c2cccc(C3=CCN(C(=O)OCc4ccccc4)CC3)c21` (stereo not given): 34.1%. Same read-out and setting: the same measure for `CCOC(=O)C(C)n1cc(-c2cccc3c2C(=O)c2ccccc2C3=O)cn1` (stereo not given): 29.4%; for `O=C1c2ccccc2C(=O)c2c(Br)cccc21`: 37.8%; for `CC(C)(C)OC(=O)N1CCC(n2cc(-c3cccc4c3C(=O)c3ccccc3C4(O)C(F)(F)F)cn2)CC1` (stereo not given): 32.1%. `O=C1c2ccccc2C(=O)c2c1cccc2-c1cnn(C2CCCCO2)c1` (stereo not given) registered an inhibition in data set [1] of 24.3%. `CC(C)(C)OC(=O)N1CC=C(c2cccc3c2C(=O)c2ccccc2C3(O)C(F)(F)F)CC1` (stereo not given) registered an inhibition in data set [1] of 17.3%. Take `O=C1c2ccccc2C(=O)c2c1cccc2C1=CCN(C(=O)OCc2ccccc2)CC1`: in data set [1], the inhibition is 41.6%. In data set [2], `CC(C)(C)OC(=O)N1CC=C(c2cccc3c2C(=O)c2ccccc2C3=O)CC1` returned a 50% inhibitory concentration (IC50) of 600 nM. This compound also registered an inhibition in data set [1] of 53.4%.

Compound `CS(=O)(=O)N1CC=C(c2cccc3c2C(=O)c2ccccc2C3=O)CC1` gave an inhibition in data set [1] of 29.5%.

`CCOC(=O)C(C)n1cc(-c2cccc3c2C(=O)c2ccccc2C3(O)C(F)(F)F)cn1` (stereo not given) gave an inhibition in data set [1] of 36.9%. Consider `O=C1c2ccccc2C(=O)c2ccccc21`, for which, in data set [1], the inhibition was 40.7%.

Consider `CC(C)(C)OC(=O)N1CCC(n2cc(-c3cccc4c3C(=O)c3ccccc3C4=O)cn2)CC1`, for which the inhibition in data set [1] is 32.6%. `O=C1c2ccccc2C(=O)c2c1cccc2-c1cccnc1` gave an inhibition in data set [1] of 25.4%. In the case of `O=C1c2ccccc2C(O)(C(F)(F)F)c2cccc(C3=CCNCC3)c21` (stereo not given), in data set [1], the inhibition is 29.7%.

In the case of `O=S(=O)(c1ccc(O)cc1O)N1Cc2cc(O)cc(O)c2C1`, the fold change (FC) in data set [3] was determined as 0.93; in data set [4], 0.98; in data set [5], 0.62. The same compound displayed an inhibition in data set [1] of 34.1%. As to `CC(C(=O)O)n1cc(-c2cccc3c2C(=O)c2ccccc2C3=O)cn1` (stereo not given), the inhibition in data set [1] was found to be 45.9%.

Regarding `CC(C(=O)O)n1cc(-c2cccc3c2C(=O)c2ccccc2C3(O)C(F)(F)F)cn1` (stereo not given), in data set [2], the IC50 was 143 nM. Besides, the inhibition in data set [1] came to 47.2%.

`O=C1c2ccccc2C(=O)c2c1cccc2-c1cn[nH]c1`: the inhibition in data set [1] came to 32.9%.

`O=C1c2ccccc2C(=O)c2c1cccc2-c1ccc(O)cc1` yielded an inhibition in data set [1] of 35.9%. Regarding `O=C1c2ccccc2C(=O)c2c1cccc2C1=CCN(C(=O)Nc2ccccc2)CC1`, the inhibition in data set [1] is 32.6%.

In data set [1], `O=C(O)c1ccc(-c2cccc3c2C(=O)c2ccccc2C3=O)cc1` gave an inhibition of 30.4%. For the compound `O=C1CC2(CCCC2)CC(=O)N1CCCCN1CCN(c2ncccn2)CC1` [BUSPIRONE], in data set [6], the remaining at 0.5 h turned out to be 0.1%. For the same compound, in data set [7], the remaining at 0.5 h, 1 µM stood at 4%.
